Calls of active or inactive are those of the source. No cut-off for these calls is given here.
Assays:
[1] = test system: HCT-116; assay: Inhibition of Wnt/beta-catenin signaling pathway in human HCT116 cells assessed as downregulation of CCND1 mRNA expression at 5 to 10 uM after 12 hrs by real-time PCR analysis; type: cell-based
In short: (§1)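 HCT116 cells treated 12 h. Total RNA by TRI reagent, reverse-transcribed, SYBR Green real-time PCR: 40 cycles of 95 °C 20 s, 56 °C 20 s, 72 °C 30 s. Fold change by 2^−ΔΔCT normalized to β-actin, relative to untreated control; quadruplicate.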

[2] = test system: HCT-116; assay: Inhibition of Beta-catenin/TCF complex binding to DNA in human HCT116 cells at 5 to 10 uM after 30 mins by electrophoretic mobility shift assay; type: cell-based
In short: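 HCT116 cells (1 × 10^6) treated 30 min. Nuclear extract made by NP-40 hypotonic lysis, then 420 mM NaCl hypertonic extraction; protein by Bradford. Binding: 8 μg nuclear protein with 1.5 pmol biotin-labeled TCF binding probe, 15 °C for 30 min, read by EMSA against vehicle-treated cells.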

[3] = test system: HCT-116; assay: Inhibition of Wnt/beta-catenin codon 45 deletion mutant signaling pathway human HCT116 cells assessed as inhibition of TCF4 transcriptional activity after 24 hrs by TOPflash reporter gene assay; type: cell-based
In short: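 HCT116 cells seeded at 1.5 × 10^4/well and lipofected after 24 h with 0.1 μg TOPflash (or FOPflash) plus 0.005 μg Renilla; no β-catenin/TCF4 added. Treated 24 h for 24 h. Dual luciferase, Renilla-normalized, relative to vehicle; means ± SD, n = 3, four separate determinations.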

[4] = test system: HEK293; assay: Inhibition of Wnt/beta-catenin (unknown origin) signaling pathway expressed in HEK293 cells assessed as inhibition of TCF4 transcriptional activity at 5 to 40 uM after 24 hrs by FOPflash reporter gene assay; type: cell-based; conditions: Homo sapiens
In short: (§2)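 HEK293 cells seeded at 1.5 × 10^4/well. After 24 h, lipofected with 0.1 μg TOPflash or FOPflash, 0.005 μg Renilla, 0.02 μg β-catenin and 0.004 μg TCF4 vectors. Treated 24 h after transfection for 24 h. Dual luciferase read-out, firefly normalized to Renilla, relative to vehicle; triplicate.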

[5] = test system: HEK293; assay: Inhibition of Wnt/beta-catenin (unknown origin) signaling pathway expressed in HEK293 cells assessed as inhibition of TCF4 transcriptional activity after 24 hrs by TOPflash reporter gene assay; type: cell-based; conditions: Homo sapiens; in short: as §2
[6] = test system: HCT-116; assay: Antitumor activity against human HCT116 cells xenografted in BALB/c-nu mouse assessed as tumor growth inhibition at 10 mg/kg, ip administered 3 times per week for 4 weeks measured every 2 to 3 days during treatment relative to control; type: functional; conditions: HCT-116, ip, route intraperitoneal, read-out: TGI
In short: (§3)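 Female BALB/c-nu mice, 4−6 weeks old, acclimated one week, given 2 × 10^6 HCT116 cells sc in the flank. Dosing began near 100 mm3, about day 8; five mice per group. Dose in 0.5% Tween 80 in normal saline, 200 μL ip; controls got vehicle. Tumor volume by caliper = L × W × H/2. Study ended when control tumors averaged ~1300 mm3.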

[7] = test system: Mus musculus; assay: (§4) In vivo inhibition of Wnt/beta-catenin signaling pathway in human HCT116 cells xenografted in BALB/c-nu mouse assessed as downregulation of Ki-67 expression at 10 to 20 mg/kg, ip administered 3 times per week measured after 4 weeks by hematoxylin staining-based inverted phase-contrast microscopic analysis; type: functional, organism-based; conditions: HCT-116
In short: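 Immunohistochemistry on xenograft tumor sections from ip-dosed mice. Ki-67 detected with anti-Ki67 antibody and an LSAB+ HRP system. Sections counterstained with hematoxylin and photographed under an inverted phase-contrast microscope at 200×.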

[8] = test system: Mus musculus; assay: as §4, with “beta-catenin” for “Ki-67”; type: functional, organism-based; conditions: HCT-116
[9] = test system: Mus musculus; assay: as §4, with “cyclin D1” for “Ki-67”; type: functional, organism-based; conditions: HCT-116
[10] = test system: Mus musculus; assay: In vivo inhibition of Wnt/beta-catenin signaling pathway in human HCT116 cells xenografted in BALB/c-nu mouse assessed as downregulation of survivin protein expression at 10 to 20 mg/kg, ip administered 3 times per week measured after 4 weeks by Western blot analysis; type: functional, organism-based; conditions: HCT-116
In short: (§5)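 Part of each frozen xenograft tumor was thawed on ice and hand-homogenized in Complete Lysis Buffer. Protein was quantified and aliquots stored at −80 °C. Western blot: SDS-PAGE, PVDF transfer, ECL detection, compared with vehicle-treated tumors.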

[11] = test system: Mus musculus; assay: In vivo inhibition of Wnt/beta-catenin signaling pathway in human HCT116 cells xenografted in BALB/c-nu mouse assessed as downregulation of CMYC protein expression at 10 to 20 mg/kg, ip administered 3 times per week measured after 4 weeks by Western blot analysis; type: functional, organism-based; conditions: HCT-116; in short: as §5
[12] = test system: Mus musculus; assay: In vivo inhibition of Wnt/beta-catenin signaling pathway in human HCT116 cells xenografted in BALB/c-nu mouse assessed as downregulation of CCND1 protein expression at 10 to 20 mg/kg, ip administered 3 times per week measured after 4 weeks by Western blot analysis; type: functional, organism-based; conditions: HCT-116; in short: as §5
[13] = test system: Mus musculus; assay: In vivo inhibition of Wnt/beta-catenin signaling pathway in human HCT116 cells xenografted in BALB/c-nu mouse assessed as downregulation of NKD1 mRNA expression at 10 to 20 mg/kg, ip administered 3 times per week measured after 4 weeks by real-time PCR analysis; type: functional, organism-based; conditions: HCT-116
In short: (§6)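 Frozen tumors from ip-dosed HCT116 xenograft mice were extracted with TRI reagent and reverse-transcribed. SYBR Green real-time PCR run 40 cycles of 95/56/72 °C. Expression by 2^−ΔΔCT normalized to β-actin, relative to vehicle-treated controls; quadruplicate.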

[14] = test system: Mus musculus; assay: In vivo inhibition of Wnt/beta-catenin signaling pathway in human HCT116 cells xenografted in BALB/c-nu mouse assessed as downregulation of PLAU mRNA expression at 10 to 20 mg/kg, ip administered 3 times per week measured after 4 weeks by real-time PCR analysis; type: functional, organism-based; conditions: HCT-116; in short: as §6
[15] = test system: Mus musculus; assay: In vivo inhibition of Wnt/beta-catenin signaling pathway in human HCT116 cells xenografted in BALB/c-nu mouse assessed as downregulation of MMP7 mRNA expression at 10 to 20 mg/kg, ip administered 3 times per week measured after 4 weeks by real-time PCR analysis; type: functional, organism-based; conditions: HCT-116; in short: as §6
[16] = test system: Mus musculus; assay: In vivo inhibition of Wnt/beta-catenin signaling pathway in human HCT116 cells xenografted in BALB/c-nu mouse assessed as downregulation of CMYC mRNA expression at 10 to 20 mg/kg, ip administered 3 times per week measured after 4 weeks by real-time PCR analysis; type: functional, organism-based; conditions: HCT-116; in short: as §6
[17] = test system: Mus musculus; assay: In vivo inhibition of Wnt/beta-catenin signaling pathway in human HCT116 cells xenografted in BALB/c-nu mouse assessed as downregulation of CCND1 mRNA expression at 10 to 20 mg/kg, ip administered 3 times per week measured after 4 weeks by real-time PCR analysis; type: functional, organism-based; conditions: HCT-116; in short: as §6
[18] = test system: Mus musculus; assay: Toxicity in BALB/c-nu mouse xenografted with human HCT116 cells assessed as change in body weight at 10 to 20 mg/kg, ip administered 3 times per week measured for 4 weeks; type: organism-based, HCT-116; parameters: dose 10-20 mg/kg, route intraperitoneal; conditions: in vivo, 672 h
In short: (§7)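 Same HCT116 flank xenograft in female BALB/c-nu mice, five per group, dosed ip in 0.5% Tween 80/saline with vehicle controls. Toxicity was judged from lethality and body weight loss, with body weights tracked through the study.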

[19] = test system: Mus musculus; assay: Toxicity in BALB/c-nu mouse xenografted with human HCT116 cells assessed as overt toxicity at 10 to 20 mg/kg, ip administered 3 times per week measured for 4 weeks; type: organism-based, HCT-116; parameters: dose 10-20 mg/kg, route intraperitoneal; conditions: in vivo, 672 h; in short: as §7
[20] = test system: HCT-116; assay: Antitumor activity against human HCT116 cells xenografted in BALB/c-nu mouse assessed as tumor growth inhibition at 20 mg/kg, ip administered 3 times per week for 4 weeks measured every 2 to 3 days during treatment relative to control; type: functional; conditions: HCT-116, ip, route intraperitoneal, read-out: TGI; in short: as §3
[21] = test system: HCT-116; assay: Cytotoxicity against human HCT116 cells assessed as growth inhibition after 72 hrs by SRB assay; type: functional, cell-based; conditions: HCT-116, 72 h
In short: (§8)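 HCT116 cells seeded at 6 × 10^3/well and grown 24 h. Day-zero plates fixed; others exposed 24, 48 or 72 h. Fixed with 10% TCA, stained with 0.4% SRB in 1% acetic acid, dye taken up in 10 mM Tris pH 10.0, read at 515 nm. Proliferation % = (compound − day zero)/(control − day zero) × 100. IC50 by nonlinear regression; four determinations.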

[22] = test system: HCT-116; assay: Cytotoxicity against human HCT116 cells assessed as growth inhibition after 48 hrs by SRB assay; type: functional, cell-based; conditions: HCT-116, 48 h; in short: as §8
[23] = test system: HCT-116; assay: Cytotoxicity against human HCT116 cells assessed as growth inhibition after 24 hrs by SRB assay; type: functional, cell-based; conditions: HCT-116, 24 h; in short: as §8
[24] = test system: HCT-116; assay: Cytotoxicity against human HCT116 cells assessed as growth inhibition after 24 to 72 hrs by SRB assay; type: functional, cell-based; in short: as §8
[25] = test system: HCT-116; assay: Cytotoxicity against human HCT116 cells assessed as growth inhibition at 5 to 20 uM by SRB assay; type: functional, cell-based; conditions: TDE = time-dependent effect; in short: as §8
[26] = test system: HCT-116; assay: Inhibition of Wnt/beta-catenin signaling pathway in human HCT116 cells assessed as downregulation of total beta-catenin protein expression at 5 to 10 uM after 24 to 48 hrs by Western blot analysis; type: cell-based
In short: (§9)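 HCT116 cells treated 24 or 48 h. Lysed in RIPA buffer; equal protein run on 8−13% SDS-PAGE, blotted to PVDF, probed for β-catenin, c-myc and cyclin D1, detected by ECL. β-Actin served as internal standard; four determinations.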

[27] = test system: HCT-116; assay: Inhibition of Wnt/beta-catenin signaling pathway in human HCT116 cells assessed as downregulation of CMYC protein expression at 5 to 10 uM after 24 to 48 hrs by Western blot analysis; type: cell-based; in short: as §9
[28] = test system: HCT-116; assay: Inhibition of Wnt/beta-catenin signaling pathway in human HCT116 cells assessed as downregulation of CCND1 protein expression at 5 to 10 uM after 24 to 48 hrs by Western blot analysis; type: cell-based; in short: as §9
[29] = test system: HCT-116; assay: Inhibition of Wnt/beta-catenin signaling pathway in human HCT116 cells assessed as downregulation of NKD1 mRNA expression at 5 to 10 uM after 12 hrs by real-time PCR analysis; type: cell-based; in short: as §1
[30] = test system: HCT-116; assay: Inhibition of Wnt/beta-catenin signaling pathway in human HCT116 cells assessed as downregulation of DKK1 mRNA expression at 5 to 10 uM after 12 hrs by real-time PCR analysis; type: cell-based; in short: as §1
[31] = test system: HCT-116; assay: Inhibition of Wnt/beta-catenin signaling pathway in human HCT116 cells assessed as downregulation of AXIN2 mRNA expression at 5 to 10 uM after 12 hrs by real-time PCR analysis; type: cell-based; in short: as §1
[32] = test system: HCT-116; assay: Inhibition of Wnt/beta-catenin signaling pathway in human HCT116 cells assessed as downregulation of PLAU mRNA expression at 5 to 10 uM after 12 hrs by real-time PCR analysis; type: cell-based; in short: as §1
[33] = test system: HCT-116; assay: Inhibition of Wnt/beta-catenin signaling pathway in human HCT116 cells assessed as downregulation of MMP7 mRNA expression at 5 to 10 uM after 12 hrs by real-time PCR analysis; type: cell-based; in short: as §1
[34] = test system: HCT-116; assay: Inhibition of Wnt/beta-catenin signaling pathway in human HCT116 cells assessed as downregulation of CMYC mRNA expression at 5 to 10 uM after 12 hrs by real-time PCR analysis; type: cell-based; in short: as §1

## O=C/C=C/c1ccccc1O [2-HYDROXYCINNAMALDEHYDE]
[1]
  inhibition: Active
[2]
  inhibition: Active
[3]
  inhibition: Dose-dependent effect
[4]
  inhibition: inactive
[5]
  inhibition: Dose-dependent effect
[6]
  inhibition in vivo at 10 mg/kg: 52%
[7]
  inhibition: Active
[8]
  inhibition: Active
[9]
  inhibition: Active
[10]
  inhibition: Active
[11]
  inhibition: Active
[12]
  inhibition: Active
[13]
  inhibition: Active
[14]
  inhibition: Active
[15]
  inhibition: Active
[16]
  inhibition: Active
[17]
  inhibition: Active
[18]
  Activity: Non-toxic
[19]
  Activity: Non-toxic
[20]
  inhibition in vivo at 20 mg/kg: 69%
[21]
  IC50: 6.17 µM
[22]
  IC50: 6.62 µM
[23]
  IC50: 8.14 µM
[24]
  Activity: Dose-dependent effect
[25]
  Activity: tde
[26]
  inhibition: Active
[27]
  inhibition: Active
[28]
  inhibition: Active
[29]
  inhibition: Active
[30]
  inhibition: Active
[31]
  inhibition: Active
[32]
  inhibition: Active
[33]
  inhibition: Active
[34]
  inhibition: Active
